Experimental data as given in ChEMBL document CHEMBL4368928, “New hybrid trifluoromethylquinolines as antiplasmodium agents” (Bioorg Med Chem, 2019).

What was measured:
Plasmodium falciparum = assay: Antimalarial activity against chloroquine-resistant and mefloquine-sensitive Plasmodium falciparum W2 ring stage form infected in human erythrocytes by spectrophotometric analysis; type: functional, organism-based
In short: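 W2 clone grown in A+ human erythrocytes in RPMI 1640 with 1% Albumax II. Sorbitol-synchronized rings at 1.5% hematocrit and 0.05% parasitemia; compounds from 10 mg/mL DMSO stock, final 0.02% DMSO; triplicate per dose. Growth read by anti-HRPII ELISA (TMB, A450) versus drug-free cultures; IC50 from sigmoid dose-response fits.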

[1] = Cytotoxicity in African green monkey BGM cells assessed as reduction in cell viability incubated for 24 hrs by MTT assay; type: cell-based; settings: Chlorocebus aethiops
In short: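 BGM monkey kidney cells kept in RPMI 1640 with 10% heat-inactivated fetal serum at 37 °C, 5% CO2. Seeded at 5 × 10^3 cells/well and allowed to adhere 18 h. Exposed 24 h to 200–25 μg/mL from a 20 mg/mL DMSO stock. MTT added for 3 h, formazan dissolved in DMSO, OD read at 570/630 nm. Viability as % of untreated control; EC50 derived from this.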

[2] = Selectivity index, ratio of EC50 for African green monkey BGM cells to IC50 for chloroquine-resistant mefloquine-sensitive Plasmodium falciparum W2 ring stage form infected in human erythrocytes; type: toxicity, cell-based; settings: read-out: Selectivity Index
In short: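 SI = BGM EC50 / W2 IC50. BGM cells seeded at 5 × 10^3/well, adhered 18 h, exposed 24 h at 37 °C, 5% CO2 to 200–25 µg/mL (20 mg/mL DMSO stock). MTT added 3 h, formazan in DMSO, OD 570/630 nm; viability as % untreated. W2 IC50 from HRPII ELISA on synchronized rings.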

Plasmodium berghei [3] = assay: Antimalarial activity against Plasmodium berghei NK65 infected in mouse assessed as reduction in parasite growth at 50 mg/kg, po administered daily for 3 consecutive days and measured on day 9 post parasite inoculation relative to control; type: functional; set-up: scale not given: the % may be the effect or the level left
In short: (§1)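 Suppressive test: mice inoculated i.p. with 1 × 10^5 P. berghei NK65-infected erythrocytes, randomized about 24 h later to groups of five. Dosed orally once daily for three consecutive days, freshly diluted in 3% DMSO in RPMI; vehicle controls included. Parasitemia was read on days 5, 7 and 9 from Giemsa-stained, methanol-fixed tail-blood thin smears at 1000X. Inhibition is given relative to untreated mice, taken as 100% growth.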

Plasmodium berghei [4] = assay: Antimalarial activity against Plasmodium berghei NK65 infected in mouse assessed as reduction in parasite growth at 50 mg/kg, po administered daily for 3 consecutive days and measured on day 7 post parasite inoculation relative to control; type: functional; set-up: scale not given: the % may be the effect or the level left; in short: as §1
Plasmodium berghei [5] = assay: Antimalarial activity against Plasmodium berghei NK65 infected in mouse assessed as parasite survival at 50 mg/kg, po administered daily for 3 consecutive days (reference value: 13+/- 3 days); type: functional
In short: (§2)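 P. berghei NK65 (weekly blood passage); mice infected i.p. with 1 × 10^5 infected erythrocytes, grouped five per cage about 24 h later. Dosed orally once daily for three days in 3% DMSO/RPMI: test compounds at 50 mg/kg, CQ and MQ at 20 mg/kg, vehicle controls. Tail-blood Giemsa thin smears on days 5, 7 and 9; survival recorded in days.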

Plasmodium berghei [6] = assay: Antimalarial activity against Plasmodium berghei NK65 infected in mouse assessed as reduction in parasite growth at 50 mg/kg, po administered daily for 3 consecutive days and measured on day 5 post parasite inoculation relative to control; type: functional; set-up: scale not given: the % may be the effect or the level left; in short: as §1
Plasmodium berghei [7] = assay: Antimalarial activity against Plasmodium berghei NK65 infected in mouse assessed as parasite survival at 20 mg/kg, po administered daily for 3 consecutive days (reference value: 13+/- 3 days); type: functional; in short: as §2
Plasmodium berghei [8] = assay: Antimalarial activity against Plasmodium berghei NK65 infected in mouse assessed as reduction in parasite growth at 20 mg/kg, po administered daily for 3 consecutive days and measured on day 9 post parasite inoculation relative to control; type: functional; set-up: scale not given: the % may be the effect or the level left; in short: as §1
Plasmodium berghei [9] = assay: Antimalarial activity against Plasmodium berghei NK65 infected in mouse assessed as reduction in parasite growth at 20 mg/kg, po administered daily for 3 consecutive days and measured on day 7 post parasite inoculation relative to control; type: functional; set-up: scale not given: the % may be the effect or the level left; in short: as §1
Plasmodium berghei [10] = assay: Antimalarial activity against Plasmodium berghei NK65 infected in mouse assessed as reduction in parasite growth at 20 mg/kg, po administered daily for 3 consecutive days and measured on day 5 post parasite inoculation relative to control; type: functional; set-up: scale not given: the % may be the effect or the level left; in short: as §1

Compound `FC(F)(F)c1cc(N2CCNCC2)c2cccc(C(F)(F)F)c2n1` has an IC50 (Plasmodium falciparum) of 31.5 µM, an EC50 [1] of 17.2 µM and a selectivity ratio [2] of 0.5.
Compound `FC(F)(F)c1cc(Nc2ccccn2)c2cccc(C(F)(F)F)c2n1` has an IC50 (Plasmodium falciparum) of 19.6 µM, an EC50 [1] of less than 44.8 µM and a selectivity ratio [2] of less than 2.29.
For `Cc1nnc(Nc2cc(C(F)(F)F)nc3c(C(F)(F)F)cccc23)s1`, the IC50 (Plasmodium falciparum) was 1.8 µM, the EC50 [1] was 1.5 µM and the selectivity ratio [2] was 0.8.
`COc1ccc(Nc2cc(C(F)(F)F)nc3c(C(F)(F)F)cccc23)cc1OC` showed an IC50 (Plasmodium falciparum) of 4.8 µM, an EC50 [1] of 130 µM and a selectivity ratio [2] of 27.
Compound `FC(F)(F)c1cc(Nc2ccccc2)c2cccc(C(F)(F)F)c2n1` has an IC50 (Plasmodium falciparum) of 28 µM, an EC50 [1] of less than 22.5 µM and a selectivity ratio [2] of less than 0.83.
`Oc1ccc(Nc2cc(C(F)(F)F)nc3c(C(F)(F)F)cccc23)cc1` showed an IC50 (Plasmodium falciparum) of 24.1 µM, an EC50 [1] of 672 µM and a selectivity ratio [2] of less than 27.9.
Work on `FC(F)(F)c1cc(Nc2nnc[nH]2)c2cccc(C(F)(F)F)c2n1` yielded an IC50 (Plasmodium falciparum) of 2.9 µM, an EC50 [1] of less than 23.1 µM and a selectivity ratio [2] of less than 8.
Compound `Clc1ccc2c(Nc3ccncc3)ccnc2c1` has an IC50 (Plasmodium falciparum) of 11.7 µM, an EC50 [1] of 784 µM and a selectivity ratio [2] of 67.
`FC(F)(F)c1cc(Nc2nnc(C(F)(F)F)[nH]2)c2cccc(C(F)(F)F)c2n1` showed an IC50 (Plasmodium falciparum) of 11.5 µM, an EC50 [1] of 84.2 µM and a selectivity ratio [2] of 7.3.
For `Fc1ccc(Nc2cc(C(F)(F)F)nc3c(C(F)(F)F)cccc23)cc1`, the IC50 (Plasmodium falciparum) was 16 µM, the EC50 [1] was less than 42.8 µM and the selectivity ratio [2] was less than 2.67.
`FC(F)(F)c1cc(NC2CCCCC2)c2cccc(C(F)(F)F)c2n1` gave an IC50 (Plasmodium falciparum) of 11 µM, an EC50 [1] of 127 µM and a selectivity ratio [2] of 11.5.
In the case of `FC(F)(F)c1cc(Nc2ccncc2)c2cccc(C(F)(F)F)c2n1`, the IC50 (Plasmodium falciparum) is reported as 8.4 µM, the EC50 [1] is reported as greater than 560 µM and the Activity (Plasmodium berghei [3]) is reported as 11%. For the same compound, the Activity (Plasmodium berghei [4]) was 42%, the Survival (Plasmodium berghei [5]) was 15 days and the Activity (Plasmodium berghei [6]) was 25%. The selectivity ratio [2] was greater than 66.7.
`Cc1nnc(Nc2cc(C(F)(F)F)nc3c(C(F)(F)F)cccc23)[nH]1` gave an IC50 (Plasmodium falciparum) of 0.083 µM, an EC50 [1] of 11 µM and an Activity (Plasmodium berghei [3]) of 23%. The Activity (Plasmodium berghei [4]) was 30%, the Survival (Plasmodium berghei [5]) was 19 days and the Activity (Plasmodium berghei [6]) was 66%. The selectivity ratio [2] was 132.
Work on `FC(F)(F)c1cc(Nc2ncccn2)c2cccc(C(F)(F)F)c2n1` yielded an IC50 (Plasmodium falciparum) of 8.4 µM, an EC50 [1] greater than 559 µM and an Activity (Plasmodium berghei [3]) of 31%. It also gave an Activity (Plasmodium berghei [4]) of 35%, a Survival (Plasmodium berghei [5]) of 13 days and an Activity (Plasmodium berghei [6]) of 61%. The selectivity ratio [2] was greater than 66.5.
Compound `O[C@@H](c1cc(C(F)(F)F)nc2c(C(F)(F)F)cccc12)[C@H]1CCCCN1` (relative stereo) [(S,R)-MEFLOQUINE] has a Survival (Plasmodium berghei [7]) greater than 30 days, an IC50 (Plasmodium falciparum) of 0.019 µM and an Activity (Plasmodium berghei [8]) of 99%. It also gave an EC50 [1] of 15 µM, an Activity (Plasmodium berghei [9]) of 98% and an Activity (Plasmodium berghei [10]) of 98%. For the same compound, the selectivity ratio [2] was 789.
In the case of `FC(F)(F)c1cc(Nc2ccc3ccccc3c2)c2cccc(C(F)(F)F)c2n1`, the IC50 (Plasmodium falciparum) is reported as 9.6 µM, the EC50 [1] is reported as 12.3 µM and the selectivity ratio [2] is reported as 1.2.
For `FC(F)(F)c1cc(Nc2ccccc2C(F)(F)F)c2cccc(C(F)(F)F)c2n1`, the IC50 (Plasmodium falciparum) was 33 µM, the EC50 [1] was less than 18.9 µM and the selectivity ratio [2] was less than 0.57.
For `FC(F)(F)c1cc(N2CCOCC2)c2cccc(C(F)(F)F)c2n1`, the IC50 (Plasmodium falciparum) was greater than 143 µM, the EC50 [1] was 1680 µM and the selectivity ratio [2] was less than 11.7.
In the case of `CCN(CC)CCCC(C)Nc1ccnc2cc(Cl)ccc12` (stereo not given) [CHLOROQUINE], the Survival (Plasmodium berghei [7]) is reported as 24 days, the Activity (Plasmodium berghei [8]) is reported as 84% and the EC50 [1] is reported as 907 µM. It also gave an Activity (Plasmodium berghei [9]) of 99% and an Activity (Plasmodium berghei [10]) of 99%.
